Experimental data from ChEMBL document CHEMBL1130314, “Examination of the role of the acidic hydrogen in imparting selectivity of 7-(aminosulfonyl)-1,2,3,4-tetrahydroisoquinoline (SK&F 29661) toward inhibition of phenylethanolamine N-methyltransferase vs the alpha 2-adrenoceptor” (J Med Chem, 1997).

Tests used:
[1] = target: T1, Adrenergic receptor alpha-2 (Rattus norvegicus, UniProt P22086+P19328+P22909); test: Inhibition of [3H]clonidine binding to Alpha-2 adrenergic receptor; assay type: protein assay
T1 sequence (P22086 whole entry): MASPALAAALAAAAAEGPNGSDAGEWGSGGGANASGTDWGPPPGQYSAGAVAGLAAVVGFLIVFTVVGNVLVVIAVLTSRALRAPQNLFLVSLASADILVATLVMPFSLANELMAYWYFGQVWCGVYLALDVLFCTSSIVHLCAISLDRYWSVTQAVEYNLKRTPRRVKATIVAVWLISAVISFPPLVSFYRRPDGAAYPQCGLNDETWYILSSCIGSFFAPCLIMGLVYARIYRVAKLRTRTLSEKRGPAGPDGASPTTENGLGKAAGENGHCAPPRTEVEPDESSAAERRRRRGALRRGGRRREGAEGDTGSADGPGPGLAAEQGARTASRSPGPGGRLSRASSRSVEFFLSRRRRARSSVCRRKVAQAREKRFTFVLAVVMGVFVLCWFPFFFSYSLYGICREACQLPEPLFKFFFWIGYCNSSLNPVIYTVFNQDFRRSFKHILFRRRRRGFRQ
T1 sequence (P19328 whole entry): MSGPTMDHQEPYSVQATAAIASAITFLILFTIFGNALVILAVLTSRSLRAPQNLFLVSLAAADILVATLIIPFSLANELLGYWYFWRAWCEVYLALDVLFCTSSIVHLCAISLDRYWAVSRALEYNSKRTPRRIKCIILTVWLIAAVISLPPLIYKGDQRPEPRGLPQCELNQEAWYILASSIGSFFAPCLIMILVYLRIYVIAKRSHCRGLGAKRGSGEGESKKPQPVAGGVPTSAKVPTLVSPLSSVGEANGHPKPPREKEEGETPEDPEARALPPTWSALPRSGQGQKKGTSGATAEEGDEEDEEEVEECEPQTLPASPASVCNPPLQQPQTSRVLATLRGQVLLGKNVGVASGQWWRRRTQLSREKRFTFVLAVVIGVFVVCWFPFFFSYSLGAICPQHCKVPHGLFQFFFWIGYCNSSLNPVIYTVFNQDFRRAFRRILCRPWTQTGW
T1 sequence (P22909 whole entry): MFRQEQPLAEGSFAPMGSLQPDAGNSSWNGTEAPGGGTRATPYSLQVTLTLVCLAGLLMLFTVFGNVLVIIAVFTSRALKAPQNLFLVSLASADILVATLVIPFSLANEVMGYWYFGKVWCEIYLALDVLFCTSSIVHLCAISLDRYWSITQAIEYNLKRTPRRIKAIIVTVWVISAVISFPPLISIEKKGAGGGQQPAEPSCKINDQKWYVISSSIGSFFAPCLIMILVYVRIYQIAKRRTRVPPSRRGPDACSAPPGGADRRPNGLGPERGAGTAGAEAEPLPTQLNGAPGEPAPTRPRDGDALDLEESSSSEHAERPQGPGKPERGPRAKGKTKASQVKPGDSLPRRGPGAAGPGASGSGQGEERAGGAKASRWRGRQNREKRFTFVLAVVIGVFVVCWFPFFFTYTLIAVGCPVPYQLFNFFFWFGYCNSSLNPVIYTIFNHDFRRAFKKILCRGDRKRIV
Summary of the method: (§1)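 Cortex from male Sprague-Dawley rats, homogenized and washed three times by centrifugation (50000g) in 50 mM Tris·HCl pH 7.7. Incubated with 4.0 nM (final) [3H]clonidine for 30 min at 25 °C. Bound ligand collected by rapid filtration and counted. Nonspecific binding defined with 2 µM phentolamine. Quadruplicates at 5 inhibitor concentrations over a 16-fold range.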

[2] = Dissociation constant was determined; assay type: physicochemical
[3] = target: T2, Phenylethanolamine N-methyltransferase (Bos taurus, UniProt P10938); test: Inhibition of Phenylethanolamine N-methyl-transferase (PNMT)
T2 sequence (P10938 whole entry): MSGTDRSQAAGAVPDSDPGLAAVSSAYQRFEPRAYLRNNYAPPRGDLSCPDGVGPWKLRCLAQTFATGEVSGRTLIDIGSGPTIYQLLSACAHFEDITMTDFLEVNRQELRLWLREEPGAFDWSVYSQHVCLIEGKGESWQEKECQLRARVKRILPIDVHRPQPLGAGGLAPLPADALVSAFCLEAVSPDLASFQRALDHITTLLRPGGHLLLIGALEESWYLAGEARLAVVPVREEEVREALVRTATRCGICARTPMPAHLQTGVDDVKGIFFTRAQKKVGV
Summary of the method: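 Bovine adrenal PNMT, purified through isoelectric precipitation. Radiochemical assay in phosphate buffer pH 8.0 with unlabeled AdoMet plus [methyl-3H]AdoMet, with phenylethanolamine as the variable substrate. Incubated 30 min at 37 °C, then quenched with borate pH 10.0. Product extracted into toluene–isoamyl alcohol (7:3) and scintillation counted. Duplicates at three inhibitor concentrations over a 5-fold range. Ki from hyperbolic fit; mode checked by 1/V vs 1/S plots.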

[4] = Selectivity was expressed as the ratio is Ki of alpha 2-Adrenoceptor to tht of PNMT
[5] = target: T1, Adrenergic receptor alpha-2; test: Ability to inhibit binding of [3H]clonidine at the Alpha-2 adrenergic receptor; assay type: protein assay; summary of the method: as §1
[6] = Selectivity was expressed as the ratio is Ki of alpha 2-Adrenoceptor to that of PNMT

SMILES	Ki [1] [µM]	pKa [2]	Ki [3] [µM]	Selectivity ratio [4]	Ki [5] [µM]	Selectivity ratio [6]
CNS(=O)(=O)c1ccc2c(c1)CNCC2	130	11.4	4.6	28	–	–
Oc1ccc2c3c(ccc2c1)CCNC3	0.078	10	0.98	0.08	–	–
Clc1ccc2c(c1Cl)CNCC2	–	–	0.2	–	[…]	–
NCc1cccc2ccccc12	1.6	–	4.7	0.34	–	–
CS(=O)(=O)Nc1ccc2c(c1)CNCC2	11	9	48	0.23	–	–
NCc1cccc2cc(O)ccc12	2.1	10	8.4	0.25	–	–
O=S(=O)(Nc1ccc(Cl)cc1)c1ccc2c(c1)CNCC2	6.3	7.8	2.6	2.4	–	–
CS(=O)(=O)N(c1ccc2c(c1)CNCC2)S(C)(=O)=O	190	–	4500	0.042	–	–
COc1ccc2c3c(ccc2c1)CCNC3	0.84	–	1.4	0.6	–	–
COc1ccc2c(CN)cccc2c1	4.6	–	15	0.31	–	–
CS(=O)(=O)NCc1ccc2c(c1)CNCC2	18	11.9	330	0.055	–	–
Oc1ccc2c(c1)CNCC2	2.2	10	–	–	–	0.85
